Experimental data taken from ChEMBL document CHEMBL1148393, “SAR studies of dihydro-beta-agarofuran sesquiterpenes as inhibitors of the multidrug-resistance phenotype in a Leishmania tropica line overexpressing a P-glycoprotein-like transporter” (J Med Chem, 2004).

Tests used:
Assay type in all cases: functional
Leishmania tropica [1] = assay: Percentage of growth inhibition of multidrug resistance Leishmania tropica Lines at 15 uM
Outline: (§1)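 Log-phase MDR promastigotes were plated at 3 × 10⁵ cells/well in RPMI 1640-modified medium with 20% FBS and 150 µM DNM. Sesquiterpenes (DMSO stocks diluted in medium) were added and cells kept 72 h at 28 °C. MTT was added for 4 h, formazan dissolved in 20% SDS and A540 read. Growth inhibition is relative to DNM-treated controls without modulator.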

Leishmania tropica [2] = assay: Percentage of growth inhibition of multidrug resistance Leishmania tropica Lines at 1 uM.; outline: as §1
Leishmania tropica [3] = assay: Percentage of growth inhibition of multidrug resistance Leishmania tropica Lines at 3 uM.; outline: as §1
Leishmania tropica [4] = assay: Percentage of growth inhibition of multidrug resistance Leishmania tropica Lines at 7 uM; Value ranges from 0 to 6%; outline: as §1
Leishmania tropica [5] = assay: Percent growth inhibition of wild type Leishmania tropica at 1 uM
Outline: (§2)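 Intrinsic toxicity on the wild-type L. tropica LRC clone, with no DNM present. Log-phase promastigotes were plated at 3 × 10⁵ cells/well in RPMI 1640-modified medium with 20% FBS, with sesquiterpene diluted from DMSO stocks, for 72 h at 28 °C. MTT was added for 4 h, then 20% SDS, and A540 read. Percent growth inhibition is taken against untreated control absorbance.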

Leishmania tropica [6] = assay: Percentage of growth inhibition of wild type Leishmania tropica Lines at 3 uM.; outline: as §2
Leishmania tropica [7] = assay: Percentage of growth inhibition of wild type Leishmania tropica Lines at 7 uM.; outline: as §2
Leishmania tropica [8] = assay: (§3) Percentage of growth inhibition of wild type Leishmania tropica lines at 15 uM; outline: as §2
Leishmania tropica [9] = assay: Percentage of growth inhibition of multidrug resistance Leishmania tropica Lines at 1 uM; outline: as §1
Leishmania tropica [10] = assay: Percentage of growth inhibition of multidrug resistance Leishmania tropica Lines at 3 uM; outline: as §1
Leishmania tropica [11] = assay: Percentage of growth inhibition of multidrug resistance Leishmania tropica Lines at 7 uM.; outline: as §1
Leishmania tropica [12] = assay: as §3; remark: listed apart in the source
Outline: (§4)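 WT L. tropica LRC-strain promastigotes (log phase, RPMI 1640-modified medium + 20% heat-inactivated FBS, 28 °C) seeded at 3 × 10⁵ cells/well and exposed without DNM to sesquiterpenes diluted from DMSO stocks. After 72 h at 28 °C, MTT (5 mg/mL in PBS) was added for 4 h, formazan dissolved in 20% SDS, A540 read. Growth inhibition (%) calculated relative to untreated control absorbance.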

Leishmania tropica [13] = assay: Percentage of growth inhibition of wild type Leishmania tropica Lines at 3 uM; outline: as §4
Leishmania tropica [14] = assay: Percentage of growth inhibition of wild type Leishmania tropica Lines at 7 uM; outline: as §4

Compound	inhibition at 15 µM (Leishmania tropica [1])	inhibition at 1 µM (Leishmania tropica [2])	inhibition at 3 µM (Leishmania tropica [3])	inhibition at 7 µM (Leishmania tropica [4])	inhibition at 1 µM (Leishmania tropica [5])	inhibition at 3 µM (Leishmania tropica [6])	inhibition at 7 µM (Leishmania tropica [7])	inhibition at 15 µM (Leishmania tropica [8])	inhibition at 1 µM (Leishmania tropica [9])	inhibition at 3 µM (Leishmania tropica [10])	inhibition at 7 µM (Leishmania tropica [11])	inhibition at 15 µM (Leishmania tropica [12])	inhibition at 3 µM (Leishmania tropica [13])	inhibition at 7 µM (Leishmania tropica [14])
CC(=O)O[C@H]1C[C@](C)(O)C23OC(C)(C)C(C[C@H](OC(=O)c4ccco4)[C@]2(C)[C@H]1OC(C)=O)[C@H]3O (stereo not given in full)	10.9%	< 6%	< 6%	6%	< 6%	< 6%	< 6%	< 6%						
COc1ccc(C(=O)O[C@@H]2C3C[C@H](OC(=O)c4ccco4)[C@]4(C)[C@@H](OC(C)=O)[C@@H](OC(C)=O)C[C@](C)(O)C24OC3(C)C)cc1 (stereo not given in full)	98.4%				< 6%	< 6%	< 6%		11.9%	35.4%	85%	17.2%		
CCCCCCCCCCCC(=O)O[C@@H]1C2C[C@H](OC(=O)c3ccco3)[C@]3(C)[C@@H](OC(C)=O)[C@@H](OC(C)=O)C[C@](C)(O)C13OC2(C)C (stereo not given in full)	80.5%	< 6%			< 6%	< 6%	< 6%	< 6%		8.8%	29.2%			
CC(=O)O[C@H]1C[C@](C)(O)C23OC(C)(C)C(C[C@H](OC(=O)c4ccco4)[C@]2(C)[C@H]1OC(C)=O)[C@H]3OC(=O)C(F)(F)F (stereo not given in full)	7.1%	< 6%	6%	6%	< 6%	< 6%	< 6%	< 6%						
CC(=O)O[C@H]1[C@@H](OC(=O)c2ccccc2)C[C@](C)(O)C23OC(C)(C)C(C[C@H](OC(=O)c4ccco4)[C@]12C)[C@H]3OC(=O)C(C)(C)C (stereo not given in full)	77.6%	< 6%	11.2%		< 6%	< 6%	< 6%	< 6%			25.9%			
CC(=O)O[C@H]1CC[C@](C)(O)C23OC(C)(C)C(C[C@H](OC(=O)c4ccco4)[C@]12C)[C@H]3OC(=O)c1ccco1 (stereo not given in full)	89.9%				< 6%				20.3%	66.9%	89%	24.6%	14.8%	16.4%
CC(=O)O[C@H]1[C@@H](OC(=O)c2ccccc2)C[C@](C)(O)C23OC(C)(C)C(C[C@H](OC(=O)c4ccco4)[C@]12C)[C@H]3OC(=O)c1ccco1 (stereo not given in full)	92.7%				< 6%				11.7%	74.8%	93.7%	35.3%	16.5%	21.4%
CC(=O)O[C@H]1[C@@H](OC(=O)c2ccccc2)C[C@](C)(O)C23OC(C)(C)C(C[C@H](OC(=O)c4ccco4)[C@]12C)[C@H]3O (stereo not given in full)	81.9%	< 6%			< 6%	< 6%	< 6%			11.1%	41.1%	8%		
CC(=O)O[C@@H]1C2C[C@H](OC(=O)c3ccco3)[C@]3(C)[C@@H](OC(C)=O)[C@@H](OC(=O)c4ccccc4)C[C@](C)(O)C13OC2(C)C (stereo not given in full)	45%	< 6%	6%		< 6%	< 6%	< 6%	< 6%			14.3%			
CC(=O)O[C@H]1[C@@H](OC(=O)c2ccco2)C[C@](C)(O)C23OC(C)(C)C(C[C@H](OC(=O)c4ccco4)[C@]12C)[C@H]3O (stereo not given in full)	44.5%	< 6%	< 6%		< 6%	< 6%	< 6%	< 6%			28.5%			
